The list is not random: actives were taken first. Their share in the collection is about 2.1%.
Shn3 3UTR inh: reduction of Shn3 3'UTR firefly luciferase signal, primary screen, Schnurri-3 inhibitor project, cell-based, Clone20 osteoblasts, set 2. actives 0.52% (n = 360,000). Clone20 osteoblast Shn3 3'UTR firefly luciferase, 24 h. inhibition, % at 12.5 µM;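 active = mean inhibition of at least 75% with every replicate also reaching 75%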;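 also: 0% = median of neutral control wells and 100% = pilot-screen positive control compound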
PAX8 reporter: inhibitors of PAX8-driven TPO luciferase reporter, primary screen, RMG-I cells, single concentration | SteadyGlo, 24 h | inhibition, % at 12.6 µM | actives 1.2% (n = 360,000) | AID 652154, 2013;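 active = mean replicate inhibition at least 60% with every replicate also reaching 60%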;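 also: luciferase light reporting Pax8 driven TPO promoter activity; plate controls were median of neutral control wells for no effect and mitoxantrone controls for full effect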
EWS-Fli inh: EWS/Fli-driven NR0B1 reporter inhibitors, primary screen, A673 cells, NR0B1 luciferase, luminescence, MLPCN library; viability-normalised; inhibition, % at 12.6 µM; actives 0.67% (n = 350,000); AID 651661, 2012;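 active = mean inhibition of at least 50% after viability correction, with every replicate also passing that limit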;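 also: firefly luciferase signal divided by Alamar Blue viability fluorescence both relative to DMSO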
FN deposition inh: inhibitors of fibronectin matrix deposition, primary screen, AH1F cells, Alexa488-fibronectin fluorescence, plate reader; AH1F fibroblasts, overnight; inhibition, % at 12.6 µM; actives 0.086% (n = 350,000);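 active = mean inhibition across replicates of 30% or more, regardless of how many single replicates reach that level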;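 also: positive control wells lacked labelled fibronectin entirely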
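Assay system: AH1F fibroblasts / Quantity: 10000 cells per well / Medium: DMEM plus 2% serum, read in PBS / Reagent: labelled fibronectin 24 nM / Dosing: single dose, pinned / Times: 1 h cell attachment, overnight exposure to compound and label / Signal: fluorescence, ex 485 nm, em 525 nm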
LMP1 NFkB inh: EBV LMP1-driven NF-kappaB luciferase reporter inhibitors, primary screen, cell-based, luminescence, single point; LMP1-induced NF-kappaB luciferase reporter cells; inhibition, % at 12.5 µM; actives 0.69% (n = 350,000); in the data active = inhibition above about 41%;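 also: 0% = neutral control wells and 100% = reference inhibitor control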
aSyn UTR inh: MLPCN primary screen, SNCA 5' untranslated region; inhibition, % (tested at 7.5 µM); AID 1813, 2009; actives 0.82% (n = 300,000); alpha-synuclein 5'UTR reporter, inhibitor activity; in the data active = inhibition above about 60%;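 also: H4 neuroglioblastoma cells stably carrying SNCA 5'UTR luciferase fusion; 0% = DMSO wells and 100% = positive control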
Starred values were filed as active, the others as inactive; u = inconclusive; x = not tested or not shown.

SMILES	Shn3 3UTR inh	PAX8 reporter	EWS-Fli inh	FN deposition inh	LMP1 NFkB inh	aSyn UTR inh
C[C@@H]1CN([C@@H](C)CO)C(=O)c2cccc(NC(=O)Nc3ccc(C(F)(F)F)cc3)c2O[C@@H]1CN(C)CC1CCCCC1	x	x	61*	x	x	x
COc1cccc(-c2ccc3c(c2)[C@H]2[C@H](CCN2S(=O)(=O)c2ccccc2F)[C@@H](CO)N3)c1	x	101*	-6	1	x	x
CC(=O)Nc1cccc(NC(=O)/C=C/c2ccc(S(=O)(=O)N3CCOCC3)cc2)c1	18	18	0	-1	-8	x
CC(C)(C)c1ccc(C(=O)NCCN2CCOCC2)cc1	-6	-2	-13	8	-12	-190
COCC1CCN(C(=O)c2cc(COc3ccc4ncccc4c3)on2)CC1	86*	1	-2	-6	5	-2
COc1ccccc1OCC(=O)c1[nH]c(C)c(C(C)=O)c1C	85*	x	x	x	14	1
C[C@@H]1CCCCO[C@H](CN(C)C(=O)Nc2ccc(F)cc2)[C@H](C)CN([C@H](C)CO)C(=O)c2cc(NC(=O)Nc3ccc(F)cc3)ccc2O1	x	-22	6	-1	x	x
COc1ccc(C2Nc3ccccc3C(=O)N2c2ccccc2)cc1CSc1ccccn1 (stereo unspecified)	-28	30	-15	-2	-1	-35
O=C(CN1C(=O)C2C3C=CC(C3)C2C1=O)NCCC1=CCCCC1 (stereo unspecified)	7	x	x	x	76*	-8
CN1c2ccc(C#Cc3cccnc3)cc2[C@H]2[C@H](CCN2C(=O)Nc2cc(F)ccc2F)[C@@H]1CO	x	-18	6	-2	x	x
CCCCCCCCCCCCCCCC[n+]1ccc(/C=N/O)cc1	58	94*	21	x	5	x
C[C@@H]1COCc2cn(nn2)CC[C@@H](Cc2ccccc2)C(=O)N1	x	x	x	-6	x	x
C[C@@H]1CCCCO[C@H](CN(C)C(=O)C2CCCCC2)[C@@H](C)CN([C@H](C)CO)C(=O)c2cc(NS(=O)(=O)c3ccc(Cl)cc3)ccc2O1	x	-2	2	-9	x	x
Cc1noc(C)c1S(=O)(=O)Nc1ccc2c(c1)C(=O)N([C@H](C)CO)C[C@@H](C)[C@@H](CN(C)Cc1ccc(C(F)(F)F)cc1)OCCCC[C@H](C)O2	x	86*	x	x	x	x
Cc1noc(C)c1NC(=O)Nc1ccc2c(c1)C(=O)N([C@H](C)CO)C[C@H](C)[C@H](CN(C)S(=O)(=O)c1ccc(Cl)cc1)OCCCC[C@H](C)O2	x	18	x	1	x	x
CNC[C@H](Cc1ccccc1)NC[C@@H](Cc1cccc2ccccc12)NCCc1ccc(C)cc1	6	5	46	5	-8	123*
C[C@@H]1CN([C@H](C)CO)C(=O)Cc2cc(NC(=O)CCN3CCOCC3)ccc2O[C@@H]1CN(C)S(=O)(=O)c1cccs1	x	0	-2	x	x	x
CNC[C@@H]1Oc2cc(C#CCC(C)C)ccc2S(=O)(=O)N([C@@H](C)CO)C[C@H]1C	x	x	15	-10	x	x
COc1ccc(-c2cccc(-c3cc(=O)oc4cc(OC)cc(OC)c34)c2)cc1	10	58	53*	x	-14	x
O=C1CCC(=O)N[C@@H](c2ccccc2)C/C=C\CCN1	x	x	x	4	x	x
Cc1ccc2c(c1)[C@H]1[C@H](CO2)[C@H](c2ccccc2)[C@]2(C)C(=O)Nc3cc(Cl)ccc3C(=O)N12	-22	x	x	x	13	x
S=C(SSC(=S)N1CCOCC1)N1CCOCC1	90*	23	19	3	x	x
C[C@H]1CN([C@@H](C)CO)C(=O)c2cc(NC(=O)Nc3cccc4ccccc34)ccc2O[C@H]1CN(C)Cc1ccc2c(c1)OCO2	x	27	22	x	x	x
O=C(CCl)Nc1cc(SCC(O)CO)cc([N+](=O)[O-])c1 (stereo unspecified)	64	108*	47	-12	25	110*
COc1cc(OC)c2c(-c3cccc(-c4ccc(N(C)C)cc4)c3)cc(=O)oc2c1	31	77*	u	-33	14	x
O=C(c1ccc(CSc2nc3ccncc3[nH]2)cc1)N1CCN(c2cccc(Cl)c2)CC1	88*	14	18	2	9	8
CC(C)CC#Cc1ccc2c(c1)O[C@H](CN(C)C(=O)Cc1ccccn1)[C@@H](C)CN([C@@H](C)CO)S2(=O)=O	x	x	14	-11	x	x
C[C@H]1CN(C)C(=O)c2cc(N)ccc2O[C@@H]1CN(C)C(=O)OC(C)(C)C	x	x	x	10	x	x

Screening data: PubChem, Broad Institute
